According to ChEMBL document CHEMBL1124534, “Synthesis, mechanism of action, and biological evaluation of mitosenes” (1989):
Converted amounts (≈) assume the structure as drawn.

Key:
[1] = tested on: Mus musculus; assay: Percent T/C ([…]) for antitumor activity against P388 Leukemia in CD2 mice at fractioned dose treatment of 3 mg/kg; assay type: functional
How it was run: (§1)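 Mouse P388 leukemia model. Drugs were given intraperitoneally, either as a single injection or once daily for 9 consecutive days (fractioned schedule). Outcomes were median survival time in days, %T/C, and % body weight change.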

[2] = tested on: Mus musculus; assay: Mean relative body weight change of treated / mean relative body weight change of control when compound (2 mg/kg/day) administered to inhibit growth of human tumor xenograft GXF 97 was reported at day 21 in nude mice; assay type: functional
[3] = tested on: Mus musculus; assay: Percent inhibition of compound (6 mg/kg) was evaluated in vivo for antitumor activity against MAC 13 in female NMRI mice on day 2; assay type: functional
How it was run: (§2)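 MAC 13 in female NMRI mice. Drugs were given in arachis oil BP by ip route on day 2 or day 29. % inhibition was derived from treated/untreated control tumor weight (volume); a negative value indicates stimulation.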

[4] = tested on: Mus musculus; assay: Compound (6 mg/Kg) was evaluated in vivo for antitumor activity against MAC 16 in female NMRI mice on day 4 and ratio of tumor weight of treated to that of control was determined; assay type: functional
[5] = tested on: Mus musculus; assay: Ability of administered compound (2 mg/kg/day) to inhibit growth of human tumor xenograft GXF 97 was assessed on day 14 in nude mice
[6] = tested on: Mus musculus; assay: Percent T/C ([…]) for antitumor activity against P388 Leukemia in CD2 mice at fractioned dose treatment of 1 mg/kg; assay type: functional
How it was run: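 P388 leukemia mice dosed intraperitoneally once daily for 9 consecutive days. Median survival time (days) and body weight change were recorded. %T/C was based on survival of treated versus control mice.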

[7] = tested on: Mus musculus; assay: Median survival time in days for antitumor activity against P388 Leukemia in CD2 mice at a single dose treatment of 6 mg/kg; assay type: functional
How it was run: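 P388 leukemia-bearing mice were given one intraperitoneal injection. The read-out was median survival time in days, reported alongside %T/C and % body weight change.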

[8] = tested on: Mus musculus; assay: Percent inhibition of compound (50 mg/Kg) was evaluated in vivo for antitumor activity against MAC 13 in female NMRI mice on day 29; assay type: functional; how it was run: as §2
[9] = tested on: Mus musculus; assay: Percent T/C ([…]) for antitumor activity against P388 Leukemia in CD2 mice at a single dose treatment of 6 mg/kg; assay type: functional
How it was run: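 P388 leukemia mice given a single intraperitoneal injection. Median survival time (days) and body weight change were recorded. %T/C was derived from the survival of treated versus control mice.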

[10] = tested on: Mus musculus; assay: Body wieght treated/body weight untreated controls of compound (6 mg/kg) was evaluated in vivo for antitumor activity against MAC 16 in female NMRI mice on day 12; assay type: functional
[11] = tested on: Mus musculus; assay: Relative tumor size on day 28 was reported when compound (2 mg/kg/day) administered to inhibit growth of human tumor xenograft GXF 97 in nude mice; assay type: functional
How it was run: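 GXF 97 human gastric xenograft grown subcutaneously in nude mice for 24 days, then mice randomized; treatment began 1 day later. Fractioned ip injections on days 1-4, or single iv injection on day 1; 4-5 mice per group. Tumor size from length and width; relative tumor size (% of controls) read at day 28.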

[12] = tested on: Mus musculus; assay: Ability of administered compound (2 mg/kg/day) to inhibit growth of human tumor xenograft GXF 97 was assessed on day 21 in nude mice
[13] = tested on: Mus musculus; assay: Ability of intravenously administered compound (2 mg/kg, single dose) to inhibit growth of human tumor xenograft GXF 97 was assessed on day 28 in nude mice
[14] = tested on: Mus musculus; assay: Compound (40 mg/Kg) was evaluated in vivo for antitumor activity against MAC 16 in female NMRI mice on day 29 and ratio of tumor weight of treated to that of control was determined; assay type: functional
[15] = tested on: Mus musculus; assay: Median survival time in days for antitumor activity against P388 Leukemia in CD2 mice at fractioned dose treatment of 1 mg/kg; assay type: functional
How it was run: (§3)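 P388 leukemia-bearing mice were dosed intraperitoneally once daily for 9 consecutive days (fractioned schedule). The read-out was median survival time in days, reported alongside %T/C and % body weight change.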

[16] = tested on: Mus musculus; assay: Mean relative body weight change of treated / mean relative body weight change of control when compound (2 mg/kg/day) administered to inhibit growth of human tumor xenograft GXF 97 was reported at day 28 in nude mice; assay type: functional
[17] = tested on: Mus musculus; assay: Percentage change in body weight [(day 6 - day 1)/ day 1] for antitumor activity against P388 Leukemia in CD2 mice at fractioned dose treatment of 3 mg/kg; assay type: functional; how it was run: as §1
[18] = tested on: Mus musculus; assay: Compound (6 mg/Kg) was evaluated in vivo for antitumor activity against MAC 13 in female NMRI mice on day 2 and ratio of tumor weight of treated to that of control was determined
[19] = tested on: Mus musculus; assay: Compound (40 mg/Kg) was evaluated in vivo for antitumor activity against MAC 16 in female NMRI mice on day 12 and ratio of tumor weight of treated to that of control was determined; assay type: functional
[20] = tested on: Mus musculus; assay: Body wieght treated/body weight untreated controls of compound (6 mg/kg) was evaluated in vivo for antitumor activity against MAC 16 in female NMRI mice on day 4; assay type: functional
[21] = tested on: Mus musculus; assay: Percentage change in body weight [(day 6 - day 1)/ day 1] for antitumor activity against P388 Leukemia in CD2 mice at fractioned dose treatment of 1 mg/kg; assay type: functional; how it was run: as §1
[22] = tested on: WiDr; assay: In vitro antitumor activity against WiDr colon carcinoma tumor cell line was determined; assay type: functional; conditions: Homo sapiens, read-out: ID50 (the source's name)
How it was run: (§4)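 Cell growth inhibition in vitro measured by the PIT method, with mitomycin C as positive reference.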

[23] = tested on: Mus musculus; assay: Percent change in body weight [(day 6 - day 1)/ day 1] when P388 Leukemic CD2 mice were treated with a compound (6 mg/Kg); assay type: functional
[24] = tested on: L1210; assay: In vitro antitumor activity against L1210 lymphocytic leukemia tumor cell line was determined; assay type: functional; conditions: Mus musculus, read-out: ID50 (the source's name)
How it was run: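 Inhibition of L1210 leukemia colony formation in vitro, with mitomycin C as positive reference.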

[25] = tested on: A204; assay: In vitro antitumor activity against A204 rhabdomyosarcoma tumor cell line was determined; assay type: functional; conditions: Homo sapiens, read-out: ID50 (the source's name); how it was run: as §4
[26] = tested on: Mus musculus; assay: Mean relative body weight change of treated / mean relative body weight change of control when compound (2 mg/kg/day) administered to inhibit growth of human tumor xenograft GXF 97 was reported at day 14 in nude mice; assay type: functional
[27] = tested on: Mus musculus; assay: Median survival time in days for antitumor activity against P388 Leukemia in CD2 mice at fractioned dose treatment of 3 mg/kg; assay type: functional; how it was run: as §3

With CO[C@@]12[C@H](COC(N)=O)C3=C(C(=O)C(C)=C(N)C3=O)N1C[C@@H]1N[C@@H]12 [MITOMYCIN] as the molecule, how does the T/C [1] read?
Its T/C is 191%.

And the BWC [2]?
Its BWC is 108.5%.

And the I [3]?
The I was 88.4%.

What about the T/C [4] of the same molecule?
The T/C was 60%.

What about the T/C [5] of the same molecule?
The T/C was 9.9%.

And the T/C [6]?
The T/C was 309%.

And the MST [7]?
The MST was 21 days.

And the I [8]?
The I was 92.6%.

And the T/C [9]?
Its T/C is 191%.

And the BW [10]?
Its BW is 96%.

What about the “Relative TS” value [11] of the same molecule?
The value was 17%.

What about the T/C [12] of the same molecule?
Its T/C is 4.1%.

And the T/C [13]?
Its T/C is 2.6%.

And the T/C [14]?
The T/C was 7.4%.

What about the MST [15] of the same molecule?
The MST was 34 days.

What about the BWC [16] of the same molecule?
Its BWC is 108.4%.

What about the BWC [17] of the same molecule?
The BWC was -8%.

What about the T/C [18] of the same molecule?
Its T/C is 11.6%.

And the T/C [19]?
Its T/C is 81%.

What about the BW [20] of the same molecule?
The BW was 106%.

What about the BWC [21] of the same molecule?
Its BWC is -5.4%.

And the IC50 [22]?
Its IC50 is 0.031 µg/mL (≈ 0.0927 µM).

What about the BWC [23] of the same molecule?
Its BWC is -18.1%.

And the IC50 [24]?
Its IC50 is 0.031 µg/mL (≈ 0.0927 µM).

What about the IC50 [25] of the same molecule?
The IC50 was 0.02 µg/mL (≈ 0.0598 µM).

And the BWC [26]?
The BWC was 108.9%.

And the MST [27]?
Its MST is 21 days.
